Data set [1] addresses T1, Tah1 (Saccharomyces cerevisiae, UniProt P25638).
T1 sequence (P25638 1-111): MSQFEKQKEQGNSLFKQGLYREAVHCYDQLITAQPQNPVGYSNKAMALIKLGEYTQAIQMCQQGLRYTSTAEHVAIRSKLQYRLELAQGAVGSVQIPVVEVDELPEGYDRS
The data set is described as follows: ITC of peptides injected into Tah1. In kind it is binding, S. cerevisiae.

Another data set deals with yeast Hsp90 M705V. The data set is described as follows: ITC of TPR-domain proteins with yeast Hsp90 M705V. The following applies: 300 μM Tah1 injected into 30 μM yeast Hsp90 M705V, 4 °C, pH 8.0. The class given is binding. The method, boiled down:
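ITC: mouse CHIP or yeast Tah1 (His tags cleaved) at 300 µM was titrated as 9–11 injections of 27 µl into 30 µM yeast Hsp90 M705V. Runs were at 30 °C for CHIP and 4 °C for Tah1, in 20 mM Tris/HCl pH 8.0, 1 mM EDTA, 5 mM NaCl. Data were corrected for separately measured heat of dilution and fitted by nonlinear least squares for stoichiometry, binding constant and enthalpy.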

The target in data set [2] is T1, Tah1. Briefly: Sedimentation equilibrium analytical ultracentrifugation of Tah1. The following applies: for Kd: 20 °C, pH 7.5. The class given is physicochemical, S. cerevisiae. The method, boiled down:
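Tag-cleaved Tah1 was dialysed into 20 mM Tris/HCl pH 7.5, 1 mM EDTA, 5 mM NaCl. Sedimentation equilibrium was run at 20 °C, loading 7.0 and 0.5 mg·ml−1 (547 and 39 µM), with a 12 mm path. Initial scans at 726 g checked for aggregates, followed by 39030 g, scanning hourly until unchanged (24 h). Data were fitted by INVEQ, Mfit and NONLIN, and Ka was reciprocated to Kd. Reversible versus irreversible dimer was judged by comparing the two loadings.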

Ends that are not written are not given here.

What is called Kd is the constant that tells how readily two partners part at equilibrium. In the case of AEGPTAEEVD, the Kd on Tah1 [1] was 14.8 ± 0.7 µM.

The substance AEGPTMEEVD returned a Kd on Tah1 [1] of 4.2 ± 0.5 µM.

For PADTEAEEVD, the Kd at Tah1 [1] was found to be 3.3 ± 0.2 µM.

As to PADTEVEEVD, the Kd on Tah1 [1] came to 9.8 ± 0.7 µM.

For PADAAMEEVD, on Tah1 [1], the Kd came out at 0.75 ± 0.04 µM.

Turning to “Tah1: TPR-containing protein associated with Hsp90, S. cerevisiae, 111 amino acid residues, Hsp90-interacting co-chaperone”, the Kd at yeast Hsp90 M705V is 13 ± 1.7 µM; with Tah1 [2] (read-out: Kd by INVEQ, Tah1 0.5 mg·ml−1 (39 μM), monomer-dimer), 510 µM; in the data set with Tah1 [2] (read-out: Kd′ by NONLIN′, Tah1 0.5 mg·ml−1 (39 μM)), 150 µM; in the data set with Tah1 [2] (read-out: Kd′ by NONLIN′, Tah1 7.0 mg·ml−1 (547 μM)), 1800 µM. In the data set with Tah1 [2] (estimated from INVEQ fit, sedimentation equilibrium), the dimeric species present result is listed as “approx. 19%”.

The record behind these values is paper PMC2865030 (Biochemical Journal, 2008).
